pIC50: −log10 of the molar value.
Experiments:
[1] = molecular target: T1, Dual specificity tyrosine-phosphorylation-regulated kinase 1A (Homo sapiens, UniProt Q13627); test: Inhibition of tetracycline-inducible EGFP-DYRK1A (unknown origin) expressed in HEK293 cells coexpressing full length human EGFP-tau protein assessed as reduction in tau-Thr212 phosphorylation incubated overnight by immunoblotting assay
[2] = molecular target: T2, Phosphatidylinositol 4,5-bisphosphate 3-kinase catalytic subunit alpha isoform (Homo sapiens, UniProt P42336); test: Inhibition of PI3K p110alpha (unknown origin) at 1 uM relative to control
Outline: (§1)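 Single-point screen at 1 μM compound. Percent inhibition is the mean of two separate measurements, each run in duplicate.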

Casein kinase II = Casein kinase II (Homo sapiens, UniProt P19784+P67870+P68400); test: Inhibition of CK2 (unknown origin) using RRRDDDSDDD-NH2 as susbtrate incubated for 15 mins in presence of [gamma-32P]ATP; type: protein-complex assay
[3] = molecular target: T1, Dual specificity tyrosine-phosphorylation-regulated kinase 1A; test: Inhibition of recombinant human N-terminal His6-tagged DYRK1A catalytic domain expressed in Escherichia coli BL21(DE3) cells using KKISGRLSPIMTEQ-NH2 as substrate incubated for 15 mins in presence of [gamma-32P]ATP
[4] = Half life in rat plasma at 1 uM by LC-MS/MS analysis; type: ADME, cell-free
Outline: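 Pooled heparinized rat plasma incubated with 1 μM compound at 37 °C, sampled at 0, 5, 15, 30, 60 and 120 min. Reaction stopped with 5 volumes cold acetonitrile containing internal standard. Remaining compound quantified by LC-MS/MS. Half-life given as mean of two experiments.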

[5] = molecular target: Epidermal growth factor receptor (Homo sapiens, UniProt P00533); test: Inhibition of EGFR (unknown origin) incubated for 15 mins in presence of [gamma-32P]ATP; details: read-out: IC50
Outline: (§2)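 Purified recombinant kinase assayed with 100 μM ATP. Values averaged from at least two independent determinations.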

[6] = molecular target: Dual specificity protein kinase CLK1 (Homo sapiens, UniProt P49759); test: Inhibition of recombinant human GST-tagged CLK1 catalytic domain (129 to 484 residues) expressed in Escherichia coli using GRSRSRSRSRSRSRSR as substrate incubated for 15 mins in presence of [gamma-32P]ATP
Outline: (§3)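 Purified recombinant kinase with 100 µM ATP. IC50 values are averages of at least two independent determinations.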

[7] = molecular target: Protein kinase C beta type (Homo sapiens, UniProt P05771); test: Inhibition of PKCbeta (unknown origin) incubated for 15 mins in presence of [gamma-32P]ATP; details: for pIC50: read-out: IC50
Outline: as §2

[8] = molecular target: T3, Dual specificity tyrosine-phosphorylation-regulated kinase 2 (Homo sapiens, UniProt Q92630); test: Inhibition of recombinant human N-terminal GST-tagged DYRK2 expressed in Escherichia coli BL21(DE3) cells using KKISGRLSPIMTEQ-NH2 as substrate incubated for 15 mins in presence of [gamma-32P]ATP; details: read-out: IC50
T3 sequence (Q92630 whole entry): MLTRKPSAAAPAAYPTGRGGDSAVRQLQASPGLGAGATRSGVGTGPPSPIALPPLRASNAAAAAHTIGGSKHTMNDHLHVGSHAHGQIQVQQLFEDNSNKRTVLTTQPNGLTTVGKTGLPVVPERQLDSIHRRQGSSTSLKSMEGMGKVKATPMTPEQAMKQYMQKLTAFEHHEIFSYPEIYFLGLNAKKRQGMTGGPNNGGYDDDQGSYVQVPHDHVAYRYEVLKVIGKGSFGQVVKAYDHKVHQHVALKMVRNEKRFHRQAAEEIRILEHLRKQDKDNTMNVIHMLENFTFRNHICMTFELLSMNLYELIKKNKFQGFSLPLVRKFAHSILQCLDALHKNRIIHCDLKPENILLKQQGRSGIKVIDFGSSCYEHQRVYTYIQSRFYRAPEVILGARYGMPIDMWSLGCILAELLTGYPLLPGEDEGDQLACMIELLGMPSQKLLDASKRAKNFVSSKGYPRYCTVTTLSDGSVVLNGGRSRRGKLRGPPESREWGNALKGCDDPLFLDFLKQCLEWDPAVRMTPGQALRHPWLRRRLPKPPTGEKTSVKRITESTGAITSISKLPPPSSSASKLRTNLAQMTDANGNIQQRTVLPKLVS
Outline: as §3

[9] = molecular target: T4, Serine/threonine-protein kinase haspin (Homo sapiens) (UniProt Q8TF76); test: Inhibition of Haspin (unknown origin) at 1 uM relative to control
T4 sequence (whole entry): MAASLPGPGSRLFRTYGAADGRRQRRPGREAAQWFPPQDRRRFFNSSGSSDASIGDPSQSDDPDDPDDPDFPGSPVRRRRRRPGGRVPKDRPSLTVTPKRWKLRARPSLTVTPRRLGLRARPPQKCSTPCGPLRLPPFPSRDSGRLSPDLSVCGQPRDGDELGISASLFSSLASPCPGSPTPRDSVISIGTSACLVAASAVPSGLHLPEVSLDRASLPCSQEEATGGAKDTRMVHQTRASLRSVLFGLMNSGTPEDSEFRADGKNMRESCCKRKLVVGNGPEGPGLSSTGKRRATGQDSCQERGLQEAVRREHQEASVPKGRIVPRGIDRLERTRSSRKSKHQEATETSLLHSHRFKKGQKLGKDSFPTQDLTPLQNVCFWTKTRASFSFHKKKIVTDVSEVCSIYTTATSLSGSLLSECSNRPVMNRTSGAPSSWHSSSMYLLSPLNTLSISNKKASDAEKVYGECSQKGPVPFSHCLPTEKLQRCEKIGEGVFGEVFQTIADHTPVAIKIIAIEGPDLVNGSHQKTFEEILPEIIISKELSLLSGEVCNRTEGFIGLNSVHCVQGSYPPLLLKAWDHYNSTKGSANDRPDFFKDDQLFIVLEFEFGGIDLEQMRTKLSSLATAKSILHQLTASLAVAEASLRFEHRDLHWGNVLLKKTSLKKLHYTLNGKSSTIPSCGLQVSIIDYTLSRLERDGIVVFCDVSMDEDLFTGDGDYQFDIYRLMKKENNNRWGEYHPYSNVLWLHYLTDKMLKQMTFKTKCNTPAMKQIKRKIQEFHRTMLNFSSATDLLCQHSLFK
Outline: as §1

[10] = molecular target: Dual specificity tyrosine-phosphorylation-regulated kinase 1B (Homo sapiens, UniProt Q9Y463); test: Inhibition of full length recombinant human GST-tagged DYRK1B expressed in insect cells using KKISGRLSPIMTEQ-NH2 as substrate incubated for 15 mins in presence of [gamma-32P]ATP
[11] = molecular target: T5, Phosphatidylinositol 4,5-bisphosphate 3-kinase catalytic subunit gamma isoform (Homo sapiens, UniProt P48736); test: Inhibition of PI3K p110gamma (unknown origin)
[12] = molecular target: T2, Phosphatidylinositol 4,5-bisphosphate 3-kinase catalytic subunit alpha isoform; test: Inhibition of PI3K p110alpha (unknown origin)
[13] = molecular target: T4, Serine/threonine-protein kinase haspin (Homo sapiens); test: Inhibition of Haspin (unknown origin) at 5 uM relative to control
[14] = molecular target: T5, Phosphatidylinositol 4,5-bisphosphate 3-kinase catalytic subunit gamma isoform; test: Inhibition of PI3K p110gamma (unknown origin) at 5 uM relative to control

T2 sequence (P42336 whole entry, canonical isoform): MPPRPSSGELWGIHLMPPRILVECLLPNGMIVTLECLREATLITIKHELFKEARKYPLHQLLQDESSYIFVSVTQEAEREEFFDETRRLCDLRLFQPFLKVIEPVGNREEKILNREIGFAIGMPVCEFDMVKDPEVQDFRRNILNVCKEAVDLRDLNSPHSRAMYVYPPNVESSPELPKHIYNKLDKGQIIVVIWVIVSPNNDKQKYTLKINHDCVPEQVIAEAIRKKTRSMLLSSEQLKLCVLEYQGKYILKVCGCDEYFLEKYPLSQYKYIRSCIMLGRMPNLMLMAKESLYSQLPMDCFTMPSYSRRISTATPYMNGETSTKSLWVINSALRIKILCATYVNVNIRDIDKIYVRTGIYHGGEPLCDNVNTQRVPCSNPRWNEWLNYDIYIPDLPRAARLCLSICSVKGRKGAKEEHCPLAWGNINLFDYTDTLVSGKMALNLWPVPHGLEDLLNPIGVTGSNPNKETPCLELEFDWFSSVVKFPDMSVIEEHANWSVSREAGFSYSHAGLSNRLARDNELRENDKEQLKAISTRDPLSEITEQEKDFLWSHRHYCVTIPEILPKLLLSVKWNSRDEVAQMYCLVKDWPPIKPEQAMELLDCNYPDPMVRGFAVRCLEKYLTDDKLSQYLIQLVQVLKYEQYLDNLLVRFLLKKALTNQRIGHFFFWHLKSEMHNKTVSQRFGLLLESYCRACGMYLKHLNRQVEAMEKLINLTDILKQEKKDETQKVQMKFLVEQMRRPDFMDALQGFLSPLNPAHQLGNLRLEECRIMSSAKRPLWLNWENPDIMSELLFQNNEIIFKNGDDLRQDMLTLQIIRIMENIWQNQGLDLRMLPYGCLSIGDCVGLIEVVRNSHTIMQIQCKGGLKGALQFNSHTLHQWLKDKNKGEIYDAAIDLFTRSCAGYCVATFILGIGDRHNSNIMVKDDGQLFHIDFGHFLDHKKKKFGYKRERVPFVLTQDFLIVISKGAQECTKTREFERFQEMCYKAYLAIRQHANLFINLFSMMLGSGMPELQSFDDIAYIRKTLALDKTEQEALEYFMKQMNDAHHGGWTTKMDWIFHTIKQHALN
Sequence of Dual specificity protein kinase CLK1 (P49759 whole entry, the tested form may be a part): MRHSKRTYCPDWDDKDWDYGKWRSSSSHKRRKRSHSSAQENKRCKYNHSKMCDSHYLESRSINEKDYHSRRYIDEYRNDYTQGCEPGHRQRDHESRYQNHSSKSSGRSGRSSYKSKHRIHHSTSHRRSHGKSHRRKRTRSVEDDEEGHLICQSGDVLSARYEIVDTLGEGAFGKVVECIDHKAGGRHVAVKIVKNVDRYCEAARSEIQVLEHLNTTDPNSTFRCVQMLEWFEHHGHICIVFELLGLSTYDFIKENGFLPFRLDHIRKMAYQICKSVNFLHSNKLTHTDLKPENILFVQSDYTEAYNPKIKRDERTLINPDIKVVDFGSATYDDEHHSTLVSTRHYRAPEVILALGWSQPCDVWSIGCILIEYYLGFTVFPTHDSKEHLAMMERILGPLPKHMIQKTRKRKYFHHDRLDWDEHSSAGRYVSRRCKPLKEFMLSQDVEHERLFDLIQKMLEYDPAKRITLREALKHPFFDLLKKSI
Sequence of Casein kinase II (P67870 whole entry, the tested form may be a part): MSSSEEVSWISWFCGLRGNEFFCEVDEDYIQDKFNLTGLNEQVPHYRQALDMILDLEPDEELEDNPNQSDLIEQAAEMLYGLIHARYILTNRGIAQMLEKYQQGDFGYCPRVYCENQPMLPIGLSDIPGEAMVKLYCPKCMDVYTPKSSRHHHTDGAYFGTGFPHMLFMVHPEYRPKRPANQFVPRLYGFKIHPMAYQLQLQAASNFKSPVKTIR
Sequence of Casein kinase II (P68400 whole entry, the tested form may be a part): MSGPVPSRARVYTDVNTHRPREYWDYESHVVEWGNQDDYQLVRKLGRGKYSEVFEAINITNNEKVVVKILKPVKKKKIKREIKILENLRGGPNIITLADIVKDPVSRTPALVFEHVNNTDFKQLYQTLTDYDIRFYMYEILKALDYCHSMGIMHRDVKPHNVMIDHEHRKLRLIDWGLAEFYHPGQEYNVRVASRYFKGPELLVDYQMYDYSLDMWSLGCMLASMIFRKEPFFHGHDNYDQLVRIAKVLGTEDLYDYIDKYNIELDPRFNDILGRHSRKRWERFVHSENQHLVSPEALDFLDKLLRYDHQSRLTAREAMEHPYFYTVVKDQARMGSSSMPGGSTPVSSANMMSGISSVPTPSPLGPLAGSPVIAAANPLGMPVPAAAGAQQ
Sequence of Casein kinase II (P19784 whole entry, the tested form may be a part): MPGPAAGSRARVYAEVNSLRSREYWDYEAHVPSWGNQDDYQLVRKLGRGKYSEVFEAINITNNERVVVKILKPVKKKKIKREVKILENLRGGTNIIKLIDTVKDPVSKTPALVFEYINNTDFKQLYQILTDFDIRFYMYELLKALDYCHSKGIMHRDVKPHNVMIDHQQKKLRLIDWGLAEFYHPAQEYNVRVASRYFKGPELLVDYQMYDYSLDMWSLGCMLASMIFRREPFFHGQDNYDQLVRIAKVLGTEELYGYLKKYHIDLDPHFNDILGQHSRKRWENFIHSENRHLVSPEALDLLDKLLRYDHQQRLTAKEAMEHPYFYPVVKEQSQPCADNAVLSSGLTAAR
Sequence of Epidermal growth factor receptor (P00533 whole entry): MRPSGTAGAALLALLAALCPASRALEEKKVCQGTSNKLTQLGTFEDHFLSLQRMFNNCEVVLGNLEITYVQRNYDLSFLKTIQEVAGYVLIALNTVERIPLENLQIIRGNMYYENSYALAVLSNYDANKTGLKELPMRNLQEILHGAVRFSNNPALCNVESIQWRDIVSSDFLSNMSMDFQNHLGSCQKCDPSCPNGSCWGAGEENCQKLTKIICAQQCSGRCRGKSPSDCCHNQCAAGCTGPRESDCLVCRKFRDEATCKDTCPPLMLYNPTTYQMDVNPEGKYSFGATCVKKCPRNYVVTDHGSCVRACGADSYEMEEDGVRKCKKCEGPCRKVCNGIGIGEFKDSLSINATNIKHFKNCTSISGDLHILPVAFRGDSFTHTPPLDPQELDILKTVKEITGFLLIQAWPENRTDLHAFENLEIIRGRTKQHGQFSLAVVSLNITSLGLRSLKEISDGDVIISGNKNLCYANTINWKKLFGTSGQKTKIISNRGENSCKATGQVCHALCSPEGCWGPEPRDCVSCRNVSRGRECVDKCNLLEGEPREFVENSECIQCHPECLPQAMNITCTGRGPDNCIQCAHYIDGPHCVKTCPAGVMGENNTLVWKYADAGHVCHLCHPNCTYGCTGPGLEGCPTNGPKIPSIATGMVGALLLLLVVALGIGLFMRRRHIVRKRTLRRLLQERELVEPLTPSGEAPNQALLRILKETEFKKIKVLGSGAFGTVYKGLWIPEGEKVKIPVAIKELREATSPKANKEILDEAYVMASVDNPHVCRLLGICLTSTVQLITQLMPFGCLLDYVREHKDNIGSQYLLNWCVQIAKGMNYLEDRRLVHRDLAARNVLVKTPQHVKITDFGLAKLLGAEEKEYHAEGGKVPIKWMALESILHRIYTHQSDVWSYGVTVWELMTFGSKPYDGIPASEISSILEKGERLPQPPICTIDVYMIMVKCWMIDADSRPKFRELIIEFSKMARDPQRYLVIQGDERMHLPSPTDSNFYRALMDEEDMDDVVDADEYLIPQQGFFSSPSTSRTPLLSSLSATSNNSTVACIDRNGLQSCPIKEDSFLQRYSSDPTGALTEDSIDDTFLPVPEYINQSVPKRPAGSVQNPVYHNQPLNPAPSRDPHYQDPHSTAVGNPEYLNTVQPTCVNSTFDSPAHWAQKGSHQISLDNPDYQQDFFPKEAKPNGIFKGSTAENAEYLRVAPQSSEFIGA
Sequence of Dual specificity tyrosine-phosphorylation-regulated kinase 1B (Q9Y463 whole entry, canonical isoform): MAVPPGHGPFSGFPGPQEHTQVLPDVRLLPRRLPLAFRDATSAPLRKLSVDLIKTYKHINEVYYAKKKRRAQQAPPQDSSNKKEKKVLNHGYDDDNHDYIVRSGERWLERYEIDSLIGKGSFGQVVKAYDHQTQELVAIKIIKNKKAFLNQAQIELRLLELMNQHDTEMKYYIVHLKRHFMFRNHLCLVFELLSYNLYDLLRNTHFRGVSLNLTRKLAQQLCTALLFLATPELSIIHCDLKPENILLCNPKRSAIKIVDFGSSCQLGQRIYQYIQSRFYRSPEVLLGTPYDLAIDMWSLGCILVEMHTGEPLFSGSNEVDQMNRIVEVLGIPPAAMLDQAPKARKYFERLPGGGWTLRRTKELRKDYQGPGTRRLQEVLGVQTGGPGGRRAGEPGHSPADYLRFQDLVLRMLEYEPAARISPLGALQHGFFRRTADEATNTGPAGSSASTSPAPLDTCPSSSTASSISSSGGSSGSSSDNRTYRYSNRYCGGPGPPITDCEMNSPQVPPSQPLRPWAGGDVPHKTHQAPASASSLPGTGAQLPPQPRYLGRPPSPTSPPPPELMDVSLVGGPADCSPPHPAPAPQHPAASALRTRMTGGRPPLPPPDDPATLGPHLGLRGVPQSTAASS
Sequence of Protein kinase C beta type (P05771 whole entry): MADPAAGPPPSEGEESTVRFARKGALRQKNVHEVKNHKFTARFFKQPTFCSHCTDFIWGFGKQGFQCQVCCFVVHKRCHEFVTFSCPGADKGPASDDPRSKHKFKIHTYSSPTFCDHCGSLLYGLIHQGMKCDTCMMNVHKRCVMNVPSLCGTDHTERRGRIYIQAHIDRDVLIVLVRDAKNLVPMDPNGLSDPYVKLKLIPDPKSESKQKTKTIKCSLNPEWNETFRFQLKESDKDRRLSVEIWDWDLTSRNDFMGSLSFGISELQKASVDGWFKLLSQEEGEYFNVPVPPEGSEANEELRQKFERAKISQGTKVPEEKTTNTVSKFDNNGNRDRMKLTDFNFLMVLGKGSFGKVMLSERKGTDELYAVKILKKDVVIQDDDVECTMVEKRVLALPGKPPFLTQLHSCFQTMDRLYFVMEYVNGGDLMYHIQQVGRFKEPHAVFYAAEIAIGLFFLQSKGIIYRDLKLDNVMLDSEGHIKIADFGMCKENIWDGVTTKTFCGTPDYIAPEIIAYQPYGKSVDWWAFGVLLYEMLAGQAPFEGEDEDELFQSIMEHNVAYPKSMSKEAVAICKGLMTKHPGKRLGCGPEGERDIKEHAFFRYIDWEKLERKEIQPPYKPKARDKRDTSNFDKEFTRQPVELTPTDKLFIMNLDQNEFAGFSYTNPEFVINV

Row | pIC50 [1] | inhibition [2] | pIC50 (Casein kinase II) | pIC50 [3] | half-life at 1 µM [4] | pIC50 [5] | pIC50 [6] | pIC50 [7] | pIC50 [8] | inhibition [9] | pIC50 [10] | pIC50 [11] | pIC50 [12] | inhibition [13] | inhibition [14] | IC50 [7] | Structure (SMILES)
1 | 5.68 | 98% | 7.22 | 7.40 | 1.68 h | < 5.00 | 7.00 | 5.04 | 6.70 | 93% | 7.15 | 8.64 | 8.66 | – | – | – | O=C1NC(=S)S/C1=C\c1ccc2ncsc2c1
2 | 5.85 | 100% | 7.40 | 7.70 | – | < 5.00 | 6.70 | < 5.00 | 7.22 | 93% | 7.22 | 8.64 | 8.59 | – | – | – | O=C1NC(=S)S/C1=C\c1ccc2ncccc2c1
3 | 5.68 | – | < 5.00 | 6.77 | > 2 h | < 5.00 | < 5.00 | – | 6.37 | – | 5.58 | – | 6.19 | 43% | 75% | Not Active | CC1C/C(=C\c2ccc3c(c2)CCO3)C(=O)O1 (stereo not drawn)
4 | 6.70 | – | < 5.00 | 6.89 | 3.1 h | < 5.00 | < 5.00 | – | 7.22 | – | 5.98 | – | – | 75% | 79% | Not Active | O=C1OCC/C1=C\c1ccc2ncsc2c1

Source: ChEMBL document CHEMBL3774321, “Systematic diversification of benzylidene heterocycles yields novel inhibitor scaffolds selective for Dyrk1A, Clk1 and CK2” (Eur J Med Chem, 2016)
